From publication PMC12282411 (Virologica Sinica, 2025)
Residue numbers refer to the chain shown, from its start. Structures can show the parent of a compound that is named as a salt.

How the values were obtained:
DENV 2 [1] = assay: Antiviral assay on Huh 7 cells; assay type: cell-based; settings: Dengue virus, Huh-7, 48 h, read-out: EC50 (Huh 7 μM)
Procedure, shortened: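 Huh 7 cells were seeded at 4×10^4/well and grown overnight at 37 °C, 5% CO₂. Test compound was serially diluted threefold from 50 µM in DMEM with 2% FBS and added to cells for 1 h. DENV 2 was added at MOI 1 for 1 h, then the inoculum was removed, cells washed with PBS, and compound re-added. After two days, supernatant viral RNA was quantified by one-step SYBR RT-qPCR against an NS5A standard curve.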

DENV 2 [2] = assay: microbe, parasite or virus in culture; assay type: cell-based; settings: for EC50: Dengue virus, BHK-21, 48 h, read-out: EC50 (BHK-21 μM); for SI (CC50/EC50): selective index, BHK-21 CC50 / BHK-21 EC50
NS2B-NS3pro = target: T1, NS2B-NS3pro (Dengue virus type 2, UniProt P29990, M1488V); assay type: binding, DENV 2; settings: SPR
T1 sequence (P29990 with tags, fused parts or gaps T1441G/I1442G/L1443G/I1444G/R1445S/T1446G/DEL1448-1473/Q1474G/R1475G/M1488V): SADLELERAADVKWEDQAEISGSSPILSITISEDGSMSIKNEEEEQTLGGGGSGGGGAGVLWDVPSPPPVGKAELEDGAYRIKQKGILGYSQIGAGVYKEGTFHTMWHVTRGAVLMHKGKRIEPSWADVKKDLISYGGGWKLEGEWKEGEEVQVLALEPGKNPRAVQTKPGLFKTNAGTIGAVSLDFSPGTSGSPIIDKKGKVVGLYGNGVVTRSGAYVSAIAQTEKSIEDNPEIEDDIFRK

DENV 2 [3] = assay: Time-of-addition assay; assay type: cell-based; settings: BHK-21 cells
Procedure, shortened: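 The assay used BHK-21 cells seeded overnight. In the treatment-mode arms, cells were infected at MOI 0.1 for 0–1 h, with compound applied as virus pretreatment for 1 h, cell pretreatment (–1–0 h), post-infection (1–46 h) or full-time (–1–46 h). In the addition-time arms, infection was at MOI 1 for 1 h, with compound added at 0–36 h. Readout at 48 h was supernatant RT-qPCR and IFA, with DMSO and ribavirin as controls.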

DENV 2 NS2B-NS3pro = target: T2, DENV 2 NS2B-NS3pro (Dengue virus type 2, UniProt P29990); assay: Enzyme kinetic analysis; assay type: biochemical
T2 sequence (P29990 with tags, fused parts or gaps T1441G/I1442G/L1443G/I1444G/R1445S/T1446G/DEL1448-1473/Q1474G/R1475G): T1 sequence (P29990 with tags, fused parts or gaps T1441G/I1442G/L1443G/I1444G/R1445S/T1446G/DEL1448-1473/Q1474G/R1475G/M1488V) with V70M

Water solubility = assay type: physicochemical
DENV 2 [4] = assay: DENV 2 challenge of AG129 mice; assay type: in vivo; settings: for viral copy numbers in the spleen and liver: i.g., two days post infection, Fig. 2F
Pharmacokinetics in rats = assay type: in vivo, Sprague-Dawley rats; settings: SD rats, i.v. as a reference
Procedure, shortened: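 Male Sprague-Dawley rats (180–220 g), three per group, were fasted overnight. Test compound was dosed i.g. at 20 mg/kg as a suspension in 0.4% sodium carboxymethylcellulose, or i.p. dissolved by sonication in 10% DMSO/40% PEG 300/5% Tween 80/45% saline. Jugular plasma was sampled repeatedly up to 36 h. Samples were mixed with diclofenac sodium, precipitated with acetonitrile, and analysed by LC-MS/MS. Parameters were derived by non-compartmental analysis.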

ZIKV NS2B-NS3pro = target: T3, ZIKV NS2B-NS3pro (Zika virus, UniProt Q32ZE1); assay: FRET assay on ZIKV NS2B-NS3pro; assay type: biochemical
T3 sequence (Q32ZE1 with tags, fused parts or gaps DEL1464-1489/Y1490G/V1491G/Y1492G/V1493G/K1494S/T1495G/K1497G/R1498G): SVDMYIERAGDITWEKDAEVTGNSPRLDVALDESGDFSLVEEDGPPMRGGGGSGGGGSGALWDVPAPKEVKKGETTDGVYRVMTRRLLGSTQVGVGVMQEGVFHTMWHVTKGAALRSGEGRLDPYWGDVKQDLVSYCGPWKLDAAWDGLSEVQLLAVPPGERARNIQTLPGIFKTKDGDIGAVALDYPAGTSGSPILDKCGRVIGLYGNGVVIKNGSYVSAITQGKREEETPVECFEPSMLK

Row | SMILES | EC50 (DENV 2 [1]) | EC50 (DENV 2 [2]) | SI (CC50/EC50) (DENV 2 [2]) | viral copy numbers in the spleen and liver (DENV 2 [4]) | also measured
1 | CCOC(=O)c1ccc(C#Cc2ccc3c(c2)C(C)(C)CCS3)nc1 [AGN190168] | 0.107 µM | 10.9 µM | 24.15 |  | 
2 | NC(=NCc1ccccc1)NC(=O)c1nc(Cl)c(N)nc1N [Benzamil hydrochloride] | 2.62 µM | 0.368 µM | 120.85 |  | SI (CC50/EC50) (DENV 2 [2]; listed as benzamil hydrochloride): greater than 100; binding affinity on NS2B-NS3pro (NS2B-NS3pro): almost no binding affinity
3 | CC1=NN(c2ccc(C)c(C)c2)C(=O)/C1=N\Nc1cccc(-c2cccc(C(=O)O)c2)c1O [Eltrombopag] | 1.46 µM | 0.316 µM |  | significantly reduced | inhibition on addition at 36 h or later (DENV 2 [3]; MOI = 1, RT-qPCR at 48 h): reduced inhibition; time of addition following DENV 2 infection with effective inhibition (DENV 2 [3]; MOI = 1, RT-qPCR at 48 h): ≤ 24 h; inhibition when added at the post-infection stage versus full-time treatment (DENV 2 [3]; RT-qPCR at 48 h): comparable inhibition; effect on the viruses and cells themselves (pretreatment modes) (DENV 2 [3]; pretreatment of virus or of cell): negligible effect; reversibility of binding to DENV2 NS2B-NS3pro (DENV 2 NS2B-NS3pro; varying NS2B-NS3pro, fixed substrate 20 μM, eltrombopag 0, 10 and 20 μM): reversibly binds; mode of inhibition with respect to substrate (DENV 2 NS2B-NS3pro; varying substrate, NS2B-NS3pro 300 nM, Vmax changes, Km unchanged): substrate-non-competitive manner; water solubility (Water solubility): poorly water-soluble; viral copy numbers in the liver, spleen, and kidney (DENV 2 [4]; 10 or 20 mg/kg, i.g. or i.p., two days post challenge, Fig. 3C): reduced the viral copy numbers in the liver, spleen, and kidney in a dose-dependent manner; decrease of viral loads in spleen (DENV 2 [4]; DENV 2 at 10^7 TCID50): more than 1 log; expression of TNF-α and IL-6 in the blood (DENV 2 [4]; RT-qPCR, Fig. 3D): inhibited the expression of TNF-α and IL-6; inhibitory effect on viral copies by delivery route (DENV 2 [4]; i.p. compared with i.g., Fig. 3C): stronger inhibitory effect when delivered via i.p.; pharmacokinetics i.p. compared with i.g. (Pharmacokinetics in rats): better absorption, distribution, and clearance; IC50 (ZIKV NS2B-NS3pro): 29.8 µM
4 | Cc1cc(-c2ccc(/N=N/c3ccc4c(S(=O)(=O)O)cc(S(=O)(=O)O)c(N)c4c3O)c(C)c2)ccc1/N=N/c1ccc2c(S(=O)(=O)O)cc(S(=O)(=O)O)c(N)c2c1O [Evans Blue] | 0.337 µM | 4.85 µM | 49.98 |  | 
5 | COC(=O)N[C@H](C(=O)N1CC2(CC2)C[C@H]1c1nc(-c2ccc3c(c2)C(F)(F)c2cc(-c4ccc5[nH]c([C@@H]6[C@H]7CC[C@H](C7)N6C(=O)[C@@H](NC(=O)OC)C(C)C)nc5c4)ccc2-3)c[nH]1)C(C)C [GS-5885] | 0.529 µM | 3.31 µM |  | no effect | 
6 | COC(=O)N[C@H](C(=O)N1CCC[C@H]1c1nc(-c2ccc3c(c2)O[C@@H](c2ccccc2)n2c-3cc3cc(-c4c[nH]c([C@@H]5CCCN5C(=O)[C@@H](NC(=O)OC)C(C)C)n4)ccc32)c[nH]1)C(C)C [MK-8742] | 0.161 µM | 0.0459 µM |  | no effect | 
7 | C#CCC(Cc1cnc2nc(N)nc(N)c2n1)c1ccc(C(=O)N[C@@H](CCC(=O)O)C(=O)O)cc1 (stereo partly drawn) [Pralatrexate] | < 0.07 µM | < 0.0076 µM | >13684.21 |  | SI (CC50/EC50) (DENV 2 [2]; listed as pralatrexate): greater than 100; binding affinity on NS2B-NS3pro (NS2B-NS3pro): almost no binding affinity
8 | NC(=O)c1ncn([C@@H]2O[C@H](CO)[C@@H](O)[C@H]2O)n1 [Ribavirin] |  |  |  |  | time of addition following DENV 2 infection with effective inhibition (DENV 2 [3]; MOI = 1, RT-qPCR at 48 h): ≤ 12 h
